Legend:
HL-60 [1] = experiment: Cytotoxic concentration required to cause 50% toxicity in HL-60 cell lines at 24 hours; assay type: functional; conditions: Homo sapiens, HL-60, 24 h
Summary of the method: (§1)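 Cells were exposed under optimal culture conditions to 8–512 μM test agent or to control medium for the stated time. Viability was scored by trypan blue exclusion. CC50 is the concentration causing 50% toxicity, determined from two or more experiments.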

HL-60 [2] = experiment: Cytotoxic concentration required to cause 50% toxicity in HL-60 cell lines at 48 hours; assay type: functional; conditions: Homo sapiens, HL-60, 48 h; summary of the method: as §1
HL-60 [3] = experiment: Apoptotic concentration required to cause apoptosis in 50% of HL-60 cell lines at 24 hours; assay type: functional, cell-based; conditions: Homo sapiens, HL-60, 24 h
Summary of the method: (§2)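 Cells were exposed under optimal culture conditions to 8–512 μM test agent or to control medium for the stated time. They were then stained with acridine orange, and over 600 cells were counted by fluorescence microscopy. Cells counted as apoptotic had uniformly stained nuclei with chromatin condensation and nuclear fragmentation. AC50 is the concentration giving 50% apoptosis, determined from two or more experiments.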

HL-60 [4] = experiment: Apoptotic concentration required to cause apoptosis in 50% of HL-60 cell lines at 48 hours; assay type: functional, cell-based; conditions: Homo sapiens, HL-60, 48 h; summary of the method: as §2
MOLT-3 [5] = experiment: Apoptotic concentration required to cause apoptosis in 50% of Molt-3 cell lines at 24 hours; assay type: functional, cell-based; conditions: Homo sapiens, MOLT-3, 24 h; summary of the method: as §2
MOLT-3 [6] = experiment: Apoptotic concentration required to cause apoptosis in 50% of Molt-3 cell lines at 48 hours; assay type: functional, cell-based; conditions: Homo sapiens, MOLT-3, 48 h; summary of the method: as §2
MOLT-3 [7] = experiment: Apoptotic concentration required to cause apoptosis in 50% of Molt-3 cell lines at 72 hours; assay type: functional, cell-based; conditions: Homo sapiens, MOLT-3, 72 h; summary of the method: as §2
MOLT-3 [8] = experiment: Cytotoxic concentration required to cause 50% toxicity in Molt-3 cell lines at 24 hours; assay type: functional; conditions: Homo sapiens, MOLT-3, 24 h; summary of the method: as §1
MOLT-3 [9] = experiment: Cytotoxic concentration required to cause 50% toxicity in Molt-3 cell lines at 48 hours; assay type: functional; conditions: Homo sapiens, MOLT-3, 48 h; summary of the method: as §1
MOLT-3 [10] = experiment: Cytotoxic concentration required to cause 50% toxicity in Molt-3 cell lines at 72 hours; assay type: functional; conditions: Homo sapiens, MOLT-3, 72 h; summary of the method: as §1
THP-1 [11] = experiment: Apoptotic concentration required to cause apoptosis in 50% of THP-1 cell lines at 24 hours; assay type: functional, cell-based; conditions: Homo sapiens, THP-1, 24 h; summary of the method: as §2
THP-1 [12] = experiment: Cytotoxic concentration required to cause 50% toxicity in THP-1 cell lines at 24 hours; assay type: functional; conditions: Homo sapiens, THP-1, 24 h; summary of the method: as §1
U-937 [13] = experiment: Apoptotic concentration required to cause apoptosis in 50% of U-937 cell lines at 24 hours; assay type: functional, cell-based; conditions: Homo sapiens, U-937, 24 h; summary of the method: as §2
U-937 [14] = experiment: Apoptotic concentration required to cause apoptosis in 50% of U-937 cell lines at 48 hours; assay type: functional, cell-based; conditions: Homo sapiens, U-937, 48 h; summary of the method: as §2
U-937 [15] = experiment: Apoptotic concentration required to cause apoptosis in 50% of U-937 cell lines at 72 hours; assay type: functional, cell-based; conditions: Homo sapiens, U-937, 72 h; summary of the method: as §2
U-937 [16] = experiment: Cytotoxic concentration required to cause 50% toxicity in U-937 cell lines at 24 hours; assay type: functional; conditions: Homo sapiens, U-937, 24 h; summary of the method: as §1
U-937 [17] = experiment: Cytotoxic concentration required to cause 50% toxicity in U-937 cell lines at 48 hours; assay type: functional; conditions: Homo sapiens, U-937, 48 h; summary of the method: as §1
U-937 [18] = experiment: Cytotoxic concentration required to cause 50% toxicity in U-937 cell lines at 72 hours; assay type: functional; conditions: Homo sapiens, U-937, 72 h; summary of the method: as §1

O=c1[nH]c(=O)n(C2CCNO2)cc1F (stereo not drawn)
CC50 (HL-60 [1]): > 1000 µM
CC50 (HL-60 [2]): > 1000 µM
AC50 (HL-60 [3]): > 1000 µM
AC50 (HL-60 [4]): > 1000 µM
AC50 (MOLT-3 [5]): 329 µM
AC50 (MOLT-3 [6]): 96 µM
AC50 (MOLT-3 [7]): 13 µM
CC50 (MOLT-3 [8]): > 1000 µM
CC50 (MOLT-3 [9]): 806 µM
CC50 (MOLT-3 [10]): 366 µM
AC50 (THP-1 [11]): > 1000 µM
CC50 (THP-1 [12]): > 1000 µM
AC50 (U-937 [13]): > 1000 µM
AC50 (U-937 [14]): 123 µM
AC50 (U-937 [15]): 3 µM
CC50 (U-937 [16]): > 1000 µM
CC50 (U-937 [17]): > 1000 µM
CC50 (U-937 [18]): 687 µM

— ChEMBL document CHEMBL1145054, “Enantioselective syntheses and cytotoxicity of N,O-nucleosides” (J Med Chem, 2003)
